Values after ≈ are worked out from the molar mass of the structure shown. Values joined by “and” are separate entries in the source; they are usually repeats but may differ in a detail not shown here. Equal values may be shown once.
Tests used:
Pseudomonas aeruginosa = experiment: Compound was tested in vitro for antibacterial activity against Pseudomonas aeruginosa 647 strain.; type: functional
How it was run: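 Broth microdilution MIC. Inocula were pre-grown on agar slants or in M9 or Davis-Mingoli minimal medium for 7–16 h at 37 °C. Peptides were dissolved in 50 mM potassium phosphate, pH 7.4, serially diluted 2- or 10-fold, and filter-sterilised. Wells held 10^5 cfu/mL in M-9 broth with thiamine and lysine, read after 16 h at 37 °C.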

Enterobacter cloacae [1] = experiment: Compound was tested in vitro for antibacterial activity against Enterobacter cloacae P99 strain; type: functional
How it was run: (§1)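 Inocula grown on agar slants or in liquid M9 or Davis-Mingoli minimal medium for 7–16 h at 37 °C. Peptides dissolved in 50 mM potassium phosphate, pH 7.4, serially diluted 2- or 10-fold in the same buffer, filter-sterilized.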

Klebsiella pneumoniae = experiment: Compound was tested in vitro for antibacterial activity against Klebsiella pneumoniae 4200 strain.; type: functional; how it was run: as §1
Escherichia coli = experiment: Compound was tested in vitro for antibacterial activity against Escherichia coli CB64 strain; type: functional; how it was run: as §1
Salmonella enteritidis = experiment: Compound was tested in vitro for antibacterial activity against Salmonella enteritidis E497 strain.; settings: Salmonella enterica
[2] = Compound was tested in vitro for antibacterial activity against Citrobacter sp 2404 strain.; type: functional; how it was run: as §1
Serratia marcescens = experiment: Compound was tested in vitro for antibacterial activity against Serratia marcescens ATCC 13880 strain; type: functional; how it was run: as §1
Providencia rettgeri = experiment: Compound was tested in vitro for antibacterial activity against Providencia rettgeri AAB-137 strain.; type: functional; how it was run: as §1
Enterobacter cloacae [3] = experiment: Reversal of antibacterial activity by the compound, expressed as agar disc zone size with LL-DAP (0.76 ug/disc); No zone; type: functional, organism-based
Enterobacter cloacae [4] = experiment: Reversal of antibacterial activity by the compound, expressed as agar disc zone size with LL-DAP (0.38 ug/disc); No zone; type: functional, organism-based
Enterobacter cloacae [5] = experiment: Reversal of antibacterial activity by the compound, expressed as agar disc zone size with L-Ala-LL-DAP (0.0 ug/disc); type: functional
Enterobacter cloacae [6] = experiment: Reversal of antibacterial activity by the compound, expressed as agar disc zone size with LL-DAP (0.0 ug/disc); type: functional
Enterobacter cloacae [7] = experiment: Reversal of antibacterial activity by the compound, expressed as agar disc zone size with L-Ala-LL-DAP (26 ug/disc); No zone; type: functional, organism-based
Enterobacter cloacae [8] = experiment: Reversal of antibacterial activity by the compound, expressed as agar disc zone size with LL-DAP (0.19 ug/disc); type: functional
Enterobacter cloacae [9] = experiment: Reversal of antibacterial activity by the compound, expressed as agar disc zone size with L-Ala-LL-DAP (6.5 ug/disc); type: functional

| SMILES | MIC (Pseudomonas aeruginosa) | MIC (Enterobacter cloacae [1]) | MIC (Klebsiella pneumoniae) | MIC (Escherichia coli) | MIC (Salmonella enteritidis) | MIC [2] | MIC (Serratia marcescens) | MIC (Providencia rettgeri) | Zone size (Enterobacter cloacae [3]) | Zone size (Enterobacter cloacae [4]) | Zone size (Enterobacter cloacae [5]) | Zone size (Enterobacter cloacae [6]) | Zone size (Enterobacter cloacae [7]) | Zone size (Enterobacter cloacae [8]) | Zone size (Enterobacter cloacae [9]) |
| --- | --- | --- | --- | --- | --- | --- | --- | --- | --- | --- | --- | --- | --- | --- | --- |
| CC(N)C(=O)NCCP(=O)(O)O (centres undefined) [ALAFOSALIN] | > 100 µg/mL | 100 µg/mL (≈ 510 µM) | 1.6 µg/mL (≈ 8.16 µM) | < 0.1 µg/mL | 50 µg/mL (≈ 255 µM) | 25 µg/mL (≈ 127 µM) | 1.6 µg/mL (≈ 8.16 µM) | > 100 µg/mL |  |  |  |  |  |  |  |
| N[C@@H](CCCCC(=O)O)C(=O)N1CCC[C@H]1C(=O)O |  | 8 µg/mL (≈ 29.4 µM) | 16 µg/mL (≈ 58.8 µM) | > 1000 µg/mL | > 1000 µg/mL | > 1000 µg/mL | > 1000 µg/mL | 4 µg/mL (≈ 14.7 µM) |  |  |  |  |  |  |  |
| C[C@H](NC(=O)[C@@H](N)CCCCC(=O)O)C(=O)O | > 1000 µg/mL | 4 µg/mL (≈ 16.2 µM) | 8 µg/mL (≈ 32.5 µM) | 2 µg/mL (≈ 8.12 µM) | 8 µg/mL (≈ 32.5 µM) | 2 µg/mL (≈ 8.12 µM) | 2 µg/mL (≈ 8.12 µM) | < 1 µg/mL |  |  |  |  |  |  |  |
| C[C@H](N)C(=O)N[C@@H](C)C(=O)N[C@@H](CCCCC(=O)O)C(=O)O |  | 63 µg/mL (≈ 199 µM) | 1000 µg/mL (≈ 3150 µM) | 31 µg/mL (≈ 97.7 µM) | 2 µg/mL (≈ 6.3 µM) | 250 µg/mL (≈ 788 µM) | 16 µg/mL (≈ 50.4 µM) | 125 µg/mL (≈ 394 µM) | No zone | No zone | 25 mm | 25 mm | No zone | 17 mm and 21 mm | 9 mm and 15 mm |

The next lines start with results.

| MIC (Pseudomonas aeruginosa) | MIC (Enterobacter cloacae [1]) | MIC (Klebsiella pneumoniae) | MIC (Escherichia coli) | MIC (Salmonella enteritidis) | MIC [2] | MIC (Serratia marcescens) | MIC (Providencia rettgeri) | SMILES | Zone size (Enterobacter cloacae [3]) | Zone size (Enterobacter cloacae [4]) | Zone size (Enterobacter cloacae [5]) | Zone size (Enterobacter cloacae [6]) | Zone size (Enterobacter cloacae [7]) | Zone size (Enterobacter cloacae [8]) | Zone size (Enterobacter cloacae [9]) |
| --- | --- | --- | --- | --- | --- | --- | --- | --- | --- | --- | --- | --- | --- | --- | --- |
| 1000 µg/mL (≈ 4060 µM) | 4 µg/mL (≈ 16.2 µM) | 16 µg/mL (≈ 65 µM) | 16 µg/mL (≈ 65 µM) | 16 µg/mL (≈ 65 µM) | 8 µg/mL (≈ 32.5 µM) | 8 µg/mL (≈ 32.5 µM) | 4 µg/mL (≈ 16.2 µM) | C[C@H](N)C(=O)N[C@@H](CCCCC(=O)O)C(=O)O |  |  |  |  |  |  |  |
| > 1000 µg/mL | > 1000 µg/mL | 500 µg/mL (≈ 2850 µM) | > 1000 µg/mL | > 1000 µg/mL | > 1000 µg/mL | > 1000 µg/mL |  | NC(CCCCC(=O)O)C(=O)O (centres undefined) |  |  |  |  |  |  |  |
|  | 250 µg/mL (≈ 918 µM) | 63 µg/mL (≈ 231 µM) | 500 µg/mL (≈ 1840 µM) | > 1000 µg/mL | 250 µg/mL (≈ 918 µM) | > 1000 µg/mL | 250 µg/mL (≈ 918 µM) | O=C(O)CCCC[C@H](NC(=O)[C@@H]1CCCN1)C(=O)O |  |  |  |  |  |  |  |

From ChEMBL document CHEMBL1123511, “Peptides of 2-aminopimelic acid: antibacterial agents that inhibit diaminopimelic acid biosynthesis” (1986)
